The results in this text go back to ChEMBL document CHEMBL3271969, “2-pyridylimidazoles as inhibitors of xanthine oxidase” (J Med Chem, 1977).

A short description of data set [1]: Association constant, apparent pKa of the compound. It counts as physicochemical.
A short description of data set [2]: Dissociation constant, apparent pKa of the compound. It counts as physicochemical.
Data set [3] deals with T1, Xanthine dehydrogenase/oxidase (Bos taurus, UniProt P80457). Description: Inhibition of bovine xanthine oxidase. To be noted: read-out: I50.
T1 sequence (P80457 whole entry): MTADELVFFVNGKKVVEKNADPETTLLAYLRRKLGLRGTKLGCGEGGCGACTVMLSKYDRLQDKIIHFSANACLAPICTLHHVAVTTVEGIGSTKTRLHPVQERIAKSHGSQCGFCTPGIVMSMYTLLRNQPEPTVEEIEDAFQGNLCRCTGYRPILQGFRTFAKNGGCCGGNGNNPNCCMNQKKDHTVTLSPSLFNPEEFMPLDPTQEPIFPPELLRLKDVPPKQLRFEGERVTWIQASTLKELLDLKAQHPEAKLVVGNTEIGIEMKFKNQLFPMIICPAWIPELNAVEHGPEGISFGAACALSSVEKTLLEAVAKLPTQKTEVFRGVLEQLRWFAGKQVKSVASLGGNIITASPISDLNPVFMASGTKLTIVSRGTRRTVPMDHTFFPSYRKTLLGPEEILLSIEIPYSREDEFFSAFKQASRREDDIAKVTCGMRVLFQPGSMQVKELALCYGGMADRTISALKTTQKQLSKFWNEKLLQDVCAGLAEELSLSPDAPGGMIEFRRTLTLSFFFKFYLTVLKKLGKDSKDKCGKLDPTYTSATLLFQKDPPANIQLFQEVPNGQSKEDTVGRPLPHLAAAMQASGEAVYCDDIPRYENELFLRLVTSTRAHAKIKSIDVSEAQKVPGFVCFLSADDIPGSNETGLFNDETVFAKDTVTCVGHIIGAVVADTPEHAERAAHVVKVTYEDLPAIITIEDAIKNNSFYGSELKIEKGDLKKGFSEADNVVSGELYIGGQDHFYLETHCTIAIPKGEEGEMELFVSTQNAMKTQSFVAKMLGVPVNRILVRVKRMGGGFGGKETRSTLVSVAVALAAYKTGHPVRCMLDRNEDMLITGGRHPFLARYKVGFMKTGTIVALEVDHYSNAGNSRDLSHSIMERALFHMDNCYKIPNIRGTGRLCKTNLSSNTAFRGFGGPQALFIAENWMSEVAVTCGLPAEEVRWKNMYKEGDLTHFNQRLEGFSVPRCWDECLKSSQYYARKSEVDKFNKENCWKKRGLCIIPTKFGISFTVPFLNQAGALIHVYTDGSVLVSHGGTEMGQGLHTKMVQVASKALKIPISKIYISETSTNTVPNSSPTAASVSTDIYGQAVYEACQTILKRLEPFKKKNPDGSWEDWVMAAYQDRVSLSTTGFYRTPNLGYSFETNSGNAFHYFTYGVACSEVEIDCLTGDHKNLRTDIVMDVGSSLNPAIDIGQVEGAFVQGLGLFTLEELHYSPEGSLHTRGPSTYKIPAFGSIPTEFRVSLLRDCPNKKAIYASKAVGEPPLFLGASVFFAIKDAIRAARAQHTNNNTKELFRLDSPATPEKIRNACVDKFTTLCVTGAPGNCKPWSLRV
Data set [4] concerns the target T1, Xanthine dehydrogenase/oxidase. Put plainly: Inhibition of bovine xanthine oxidase at 2 X 10^-5 M. Particulars: cattle; for inhibition (INH): 20 µM; call rule not given here. The method, boiled down:
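Bovine xanthine oxidase, diluted 1:300 to give ΔOD292 of 0.09–0.12 per min, starts the reaction in 0.05 M phosphate buffer pH 7.5 with hypoxanthine at 3×10^-5 M plus inhibitor.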

In the case of `Clc1ccc2[nH]c(-c3ccncc3)nc2c1`, the pKa in data set [1] amounted to 3.5; in data set [2] it was 10.

Regarding `FC(F)(F)c1cnc(-c2cccnc2)[nH]1`, in data set [3], the IC50 amounted to 40 µM. Moreover, the pKa is 3.5 in data set [1] and 10.2 in data set [2].

As for `Brc1nc(-c2cccnc2)[nH]c1Br`, in data set [3], the IC50 was determined as 20 µM.

In turn, `Clc1nc(-c2cccnc2)[nH]c1Cl` gave an inhibition at 20 µM in data set [4] of 29%.

Consider `c1cc(-c2ncc[nH]2)ccn1`, for which, in data set [4], the “inhibition (INH)” value is “Not Active”.

Consider `Cc1cnc(-c2ccncc2)[nH]1`, for which the “inhibition (INH)” value in data set [4] is reported as “Not Active”.

As for `O=[N+]([O-])c1c[nH]cn1`, the pKa in data set [2] was 9. For the same molecule, in data set [4], the “inhibition (INH)” value is reported as “Not Active”.

As for `O=[N+]([O-])c1cnc(-c2ccncc2)[nH]1`, the IC50 in data set [3] was determined as 0.35 µM.

Turning to `N#Cc1nc(-c2cccnc2)[nH]c1C#N`, in data set [3], the IC50 turned out to be 35 µM.

With `Cc1cnc(-c2cccnc2)[nH]1`, the “inhibition (INH)” value in data set [4] is given as “Not Active”.

Molecule `NC(=O)c1nc(-c2ccncc2)[nH]c1C(N)=O` gave an inhibition at 20 µM in data set [4] of 14%.

On to `c1cncc(-c2nc3cccnc3[nH]2)c1`, for which, in data set [4], the “inhibition (INH)” value is “Not Active”.

`COC(=O)c1nc(-c2ccncc2)[nH]c1C(=O)OC`: the figures for the pKa in data set [1] and in data set [2] were 3.98 and 7.15, respectively. The “inhibition (INH)” value in data set [4] is given as “Not Active”.

On to `Clc1cc2nc(-c3ccncc3)[nH]c2cc1Cl`, for which the IC50 in data set [3] was 15 µM. In addition, the pKa in data set [1] stood at 3; in data set [2], 9.33.

Take `O=C(O)c1nc(-c2ccncc2)[nH]c1C(=O)O`: the IC50 in data set [3] amounted to 5.8 µM.

Regarding `N#Cc1nc(-c2ccncc2)[nH]c1C#N`, the IC50 in data set [3] is 0.02 µM.

As to `c1ccc2[nH]c(-c3ccncc3)nc2c1`, the pKa in data set [1] was found to be 3.85; in data set [2], 10.9. The “inhibition (INH)” value in data set [4] is “Not Active”.

Regarding `O=C(O)c1cnc(-c2ccncc2)[nH]1`, in data set [4], the inhibition at 20 µM amounted to 34%.

In the case of `N#Cc1nc(-c2ccncc2)[nH]c1C(N)=O`, the IC50 in data set [3] came to 0.5 µM.

As for `c1cnc2[nH]c(-c3ccncc3)nc2c1`, in data set [4], the “inhibition (INH)” value is recorded as “Not Active”.

In the case of `Clc1ccc2nc(-c3cccnc3)[nH]c2c1`, in data set [4], the “inhibition (INH)” value was “Not Active”.

Regarding `O=C(O)c1nc(-c2cccnc2)[nH]c1C(=O)O`, the IC50 in data set [3] was determined as 1 µM.

For `c1cc(-c2nc3cnccc3[nH]2)ccn1`, the IC50 in data set [3] turned out to be 13 µM.

In the case of `N#Cc1cnc(-c2ccncc2)[nH]1`, the IC50 in data set [3] came out at 5.6 µM.

For `COC(=O)c1nc(-c2cccnc2)[nH]c1C(=O)OC`, the “inhibition (INH)” value in data set [4] is on record as “Not Active”.

For `c1cncc(-c2ncc[nH]2)c1`, the “inhibition (INH)” value in data set [4] is recorded as “Not Active”.

Regarding `O=[N+]([O-])c1cnc(-c2cccnc2)[nH]1`, the IC50 in data set [3] was 1.3 µM.

As to `FC(F)(F)c1cnc(-c2ccncc2)[nH]1`, in data set [3], the IC50 was found to be 2 µM. In addition, the pKa was 3.76 in data set [1] and 9.73 in data set [2].

As to `COC(=O)c1cnc(-c2ccncc2)[nH]1`, the inhibition at 20 µM in data set [4] stood at 10%.

For `NC(=O)c1nc(-c2cccnc2)[nH]c1C(N)=O`, the “inhibition (INH)” value in data set [4] is “Not Active”.

On to `c1cncc(-c2nc3cnccc3[nH]2)c1`, for which at 20 µM the inhibition in data set [4] was 23%.

Usually pKa stands for the pH at which an ionisable group is half protonated. What is called inhibition is the drop in the measured response relative to a control, in per cent. Read a high inhibition as a strong effect.
